Reference: ChEMBL document CHEMBL1127676, “Structure-activity relationships in a series of 5-[(2,5-dihydroxybenzyl)amino]salicylate inhibitors of EGF-receptor-associated tyrosine kinase: importance of additional hydrophobic aromatic interactions” (J Med Chem, 1994)

How the values were obtained:
[1] = molecular target: T1, Epidermal growth factor receptor (Homo sapiens, UniProt P00533); assay: Inhibitory potency against protein tyrosine kinase activity associated with EGFR was evaluated using ER 22 cell membrane
T1 sequence (P00533 whole entry): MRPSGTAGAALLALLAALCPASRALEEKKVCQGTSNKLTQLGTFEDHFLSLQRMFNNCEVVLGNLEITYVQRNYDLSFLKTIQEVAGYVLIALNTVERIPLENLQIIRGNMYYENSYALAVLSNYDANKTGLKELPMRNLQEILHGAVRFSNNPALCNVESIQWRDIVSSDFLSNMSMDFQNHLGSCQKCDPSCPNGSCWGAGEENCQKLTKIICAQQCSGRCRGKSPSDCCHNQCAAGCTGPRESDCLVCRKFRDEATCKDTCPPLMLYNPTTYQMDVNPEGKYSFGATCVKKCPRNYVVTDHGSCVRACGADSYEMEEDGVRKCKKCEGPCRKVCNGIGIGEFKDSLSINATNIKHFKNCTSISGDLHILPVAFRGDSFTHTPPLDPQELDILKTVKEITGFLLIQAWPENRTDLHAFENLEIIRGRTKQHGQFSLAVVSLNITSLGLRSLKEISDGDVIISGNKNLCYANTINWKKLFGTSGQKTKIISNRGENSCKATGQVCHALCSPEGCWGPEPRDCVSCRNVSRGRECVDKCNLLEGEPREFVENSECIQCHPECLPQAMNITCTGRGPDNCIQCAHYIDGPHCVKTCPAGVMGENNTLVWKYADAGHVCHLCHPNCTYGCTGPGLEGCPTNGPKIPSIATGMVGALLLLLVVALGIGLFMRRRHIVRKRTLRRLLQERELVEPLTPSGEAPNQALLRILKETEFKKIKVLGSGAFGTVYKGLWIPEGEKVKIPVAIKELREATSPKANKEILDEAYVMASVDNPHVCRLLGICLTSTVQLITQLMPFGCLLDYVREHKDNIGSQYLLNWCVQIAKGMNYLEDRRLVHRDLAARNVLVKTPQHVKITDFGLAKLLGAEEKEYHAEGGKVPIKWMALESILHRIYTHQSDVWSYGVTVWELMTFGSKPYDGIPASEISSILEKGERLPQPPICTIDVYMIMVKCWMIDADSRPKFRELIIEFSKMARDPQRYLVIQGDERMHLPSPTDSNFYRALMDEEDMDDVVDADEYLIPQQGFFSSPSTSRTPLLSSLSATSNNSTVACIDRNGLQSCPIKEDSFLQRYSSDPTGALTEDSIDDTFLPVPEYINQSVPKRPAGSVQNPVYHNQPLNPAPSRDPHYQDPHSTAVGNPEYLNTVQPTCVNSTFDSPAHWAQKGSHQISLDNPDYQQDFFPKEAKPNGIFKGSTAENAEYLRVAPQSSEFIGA

[2] = Inhibition of PKA(protein kinase-A)
[3] = molecular target: Protein kinase C (PKC); assay: Inhibition of rat PKC(protein kinase-C); assay type: protein assay
Summary of the method: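 PKC partially purified from rat brain by DEAE-cellulose chromatography and assayed in vitro with a commercial PKC assay kit; inhibitors tested for inhibition of the kinase activity.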

[4] = molecular target: T1, Epidermal growth factor receptor; settings: ER 22; 10 uM
[5] = molecular target: T1, Epidermal growth factor receptor; settings: ER 22; 100 uM
[6] = molecular target: T1, Epidermal growth factor receptor; assay: Inhibition of EGFR(epidermal growth factor receptor) autophosphorylation in ER22 cell membranes
[7] = molecular target: T1, Epidermal growth factor receptor; settings: ER 22; 10 uM; remark: listed apart in the source
[8] = molecular target: T1, Epidermal growth factor receptor; settings: 5 uM
[9] = molecular target: T1, Epidermal growth factor receptor; settings: ER 22; 10 uM; remark: listed apart in the source
[10] = molecular target: T1, Epidermal growth factor receptor; settings: ER 22; 10 uM; remark: listed apart in the source
[11] = molecular target: T1, Epidermal growth factor receptor; settings: 20 uM

CC(C)(C)ONC(=O)Cc1cc(NCc2cc(O)ccc2O)ccc1O
IC50 [1]: 5 µM

CC(C)c1ccc(COC(=O)c2cc(NCc3cc(O)ccc3O)ccc2O)cc1
IC50 [1]: 1 µM

O=C(Cc1cc(/N=C/c2cc(O)ccc2O)ccc1O)NOCc1ccccc1
IC50 [1]: 50 µM

O=C(O)c1cc(NCc2cc(O)ccc2O)ccc1O [LAVENDUSTIN C]
IC50 [2]: > 100 µM
IC50 [3]: > 100 µM

CC(C)CCCC(C)CCOC(=O)c1cc(/N=C/c2cc(O)ccc2O)ccc1O (centres undefined)
inhibition [4]: 20%

CC(COC(=O)c1cc(/N=C/c2cc(O)ccc2O)ccc1O)CC(C)(C)C (centres undefined)
IC50 [1]: > 10 µM

COC(=O)c1cc(/N=C/c2cc(O)ccc2O)ccc1O
inhibition [5]: 56%

CCOC(=O)Cc1cc(NCc2cc(O)ccc2O)ccc1O
IC50 [1]: 7 µM

O=C(OCCC12C[C@H]3C[C@@H](C1)C[C@@H](C2)C3)c1cc(NCc2cc(O)ccc2O)ccc1O
IC50 [1]: > 5 µM

CCOC(=O)Cc1cc(/N=C/c2cc(O)ccc2O)ccc1O
IC50 [1]: 100 µM

CC(C)CCCC(C)CCOC(=O)c1cc(NCc2cc(O)ccc2O)ccc1O (centres undefined)
IC50 [6]: 25 µM
IC50 [1]: 7 µM
IC50 [2]: 10 µM

CC(C)(C)OC(=O)c1cc(/N=C/c2cc(O)ccc2O)ccc1O
inhibition [7]: 15%

CCCCCCCCCCCCCCCCOC(=O)c1cc(NCc2cc(O)ccc2O)ccc1O
IC50 [1]: > 5 µM

CONC(=O)c1cc(/N=C/c2cc(O)ccc2O)ccc1O
IC50 [1]: 27 µM

O=C(NO)c1cc(NCc2cc(O)ccc2O)ccc1O
IC50 [1]: 0.4 µM

O=C(Oc1ccccc1)c1cc(NCc2cc(O)ccc2O)ccc1O
IC50 [1]: 0.07 µM

O=C(OCc1ccccc1)c1cc(NCc2cc(O)ccc2O)ccc1O
IC50 [1]: 0.08 µM

CONC(=O)c1cc(NCc2cc(O)ccc2O)ccc1O
IC50 [1]: 0.3 µM

O=C(OCCc1ccccc1)c1cc(NCc2cc(O)ccc2O)ccc1O
IC50 [6]: 0.2 µM
IC50 [1]: 0.13 µM
IC50 [2]: 4 µM

CCOC(=O)c1cc(/N=C/c2cc(O)ccc2O)ccc1O
IC50 [1]: 50 µM

CC(CCOC(=O)c1cc(NCc2cc(O)ccc2O)ccc1O)CC(C)(C)C (centres undefined)
IC50 [1]: > 1 µM

CC(COC(=O)c1cc(NCc2cc(O)ccc2O)ccc1O)CC(C)(C)C (centres undefined)
IC50 [6]: 8 µM
IC50 [1]: ~4 µM
IC50 [2]: 10 µM
IC50 [3]: 300 µM

COC(=O)Cc1cc(/N=C/c2cc(O)ccc2O)ccc1O
IC50 [1]: 100 µM

O=C(Oc1ccc(-c2ccccc2)cc1)c1cc(NCc2cc(O)ccc2O)ccc1O
IC50 [1]: 5 µM

CC(CCOC(=O)c1cc(NCc2cc(O)ccc2O)ccc1O)c1ccccc1 (centres undefined)
IC50 [1]: 0.4 µM

CCOP(=O)(Cc1cc(NCc2cc(O)ccc2O)ccc1O)OCC
IC50 [1]: 4 µM

O=C(Oc1cccc2ccccc12)c1cc(NCc2cc(O)ccc2O)ccc1O
IC50 [1]: 0.11 µM

CC(C)(C)CCOC(=O)c1cc(NCc2cc(O)ccc2O)ccc1O
IC50 [1]: 0.7 µM

O=C(Oc1ccc2ccccc2c1)c1cc(NCc2cc(O)ccc2O)ccc1O
IC50 [1]: 0.09 µM

O=P(O)(O)Cc1cc(NCc2cc(O)ccc2O)ccc1O
IC50 [1]: 3 µM

O=C(OCCCc1ccccc1)c1cc(NCc2cc(O)ccc2O)ccc1O
IC50 [6]: 0.7 µM
IC50 [1]: 0.03 µM
IC50 [2]: 11 µM
IC50 [3]: > 20 µM

O=C(O)Cc1cc(NCc2cc(O)ccc2O)ccc1O
IC50 [1]: 6 µM

O=C(NOCc1ccccc1)c1cc(/N=C/c2cc(O)ccc2O)ccc1O
inhibition [8]: 43%
inhibition [9]: 8%

CC(CCOC(=O)c1cc(/N=C/c2cc(O)ccc2O)ccc1O)CC(C)(C)C (centres undefined)
inhibition [7]: 20%

O=C(Cc1cc(NCc2cc(O)ccc2O)ccc1O)NOCc1ccccc1
IC50 [1]: 1 µM

Cc1cc(C)cc(COC(=O)c2cc(NCc3cc(O)ccc3O)ccc2O)c1
IC50 [1]: 3 µM

O=C(O)c1cc(/N=C/c2cc(O)ccc2O)ccc1O
IC50 [1]: 5 µM

O=C(OCC1CCCCC1)c1cc(NCc2cc(O)ccc2O)ccc1O
IC50 [1]: 1.2 µM

CC(C)(C)CCOC(=O)c1cc(/N=C/c2cc(O)ccc2O)ccc1O
inhibition [10]: 10%

O=C(O)Cc1cc(/N=C/c2cc(O)ccc2O)ccc1O
IC50 [1]: 35 µM

O=C(OCCCCc1ccccc1)c1cc(NCc2cc(O)ccc2O)ccc1O
IC50 [1]: 0.4 µM

CC(C)(C)ONC(=O)c1cc(NCc2cc(O)ccc2O)ccc1O
IC50 [1]: 0.1 µM
inhibition [11]: 35%

O=C(OC/C=C/c1ccccc1)c1cc(NCc2cc(O)ccc2O)ccc1O
IC50 [1]: 1.3 µM

CC(C)(C)ONC(=O)Cc1cc(/N=C/c2cc(O)ccc2O)ccc1O
IC50 [1]: 31 µM

CC(COC(=O)c1cc(NCc2cc(O)ccc2O)ccc1O)Cc1ccccc1 (centres undefined)
IC50 [1]: 0.36 µM

CCOP(=O)(Cc1cc(/N=C/c2cc(O)ccc2O)ccc1O)OCC
IC50 [1]: > 100 µM

O=C(NOCc1ccccc1)c1cc(NCc2cc(O)ccc2O)ccc1O
IC50 [1]: 0.05 µM

O=C(Oc1cccc(O)c1)c1cc(NCc2cc(O)ccc2O)ccc1O
IC50 [1]: 0.09 µM

CC(C)(C)OC(=O)c1cc(NCc2cc(O)ccc2O)ccc1O
IC50 [1]: 1 µM

COC(=O)c1cc(NCc2cc(O)ccc2O)ccc1O
IC50 [6]: 1 µM
IC50 [1]: 0.6 µM
IC50 [2]: 150 µM
IC50 [3]: 400 µM

CCOC(=O)c1cc(NCc2cc(O)ccc2O)ccc1O
IC50 [1]: 0.4 µM

CC(C)(C)ONC(=O)c1cc(/N=C/c2cc(O)ccc2O)ccc1O
inhibition [7]: 20%

COC(=O)Cc1cc(NCc2cc(O)ccc2O)ccc1O
IC50 [1]: 3 µM
